Data published in publication PMC5845419 (RMD Open, 2018).
“Also recorded” adds a separate entry of the source. Where two headings read alike, the source gives them in different places.

What was measured:
[1] = test system: serum urate (sUA); test: Serum urate; type: in vivo, human; conditions: 7 days, adults with gout
In short: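 Adults with gout, 7-day periods; second dose of twice-daily regimen given after evening meal ~10 hours after first. Serum sampled at preset intervals on baseline (day −1) and days 7–35; non-ULT subjects started colchicine ~day −7. Emax as maximum per cent sUA change from baseline; mixed-effects model (sequence, treatment fixed; subject random; baseline covariate) giving least-squares means.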

[2] = type: in vivo, human
In short: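 Adults with gout, open-label, randomised by incomplete block design; 7-day treatment periods, oral dosing ~30 min after standardised breakfast. Serial plasma samples on days 7–35 and timed total-catch urine (1-hour rising to 2- or 10-hour intervals) with scheduled water intake. Plasma by protein precipitation, urine diluted with water; LC-MS/MS. Mixed-effects model (treatment fixed, subject random); geometric means.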

[3] = Safety and tolerability, phase IIa study in adults with gout; type: in vivo, human; conditions: all dose combinations of verinurad (2.5–20 mg) and allopurinol 300 mg once daily
[4] = single oral 10 mg dose, healthy volunteers; cited from earlier work
[5] = verinurad 2.5 mg + allopurinol 300 mg once daily
[6] = verinurad 20 mg + allopurinol 300 mg once daily
[7] = allopurinol 600 mg once daily vs 300 mg twice daily

With CC(C)(Sc1ccncc1-c1ccc(C#N)c2ccccc12)C(=O)O [verinurad] the “least-squares mean Emax (maximum per cent decrease in sUA from baseline)” value [1, 5] was 47%, the “least-squares mean Emax (maximum per cent decrease in sUA from baseline)” value ([1]; verinurad 5 mg + allopurinol 300 mg once daily) was 59% and the “least-squares mean Emax (maximum per cent decrease in sUA from baseline)” value ([1]; verinurad 7.5 mg + allopurinol 300 mg once daily) was 60%. The “least-squares mean Emax (maximum per cent decrease in sUA from baseline)” value ([1]; verinurad 10 mg + allopurinol 300 mg once daily) was 67%, the “least-squares mean Emax (maximum per cent decrease in sUA from baseline)” value ([1]; verinurad 15 mg + allopurinol 300 mg once daily) was 68% and the “least-squares mean Emax (maximum per cent decrease in sUA from baseline)” value [1, 6] was 74%. For the same molecule, the Tmax ([2]; human, plasma, oral, median Tmax, range across verinurad doses 2.5–20 mg in combination with allopurinol 300 mg once daily) was 3 to 3.97 h, the “Ae0–24 (amount excreted in urine)” value [2, 5] was 17.8 µg and the “Ae0–24 (amount excreted in urine)” value [2, 6] was 165 µg. The “effect of verinurad on plasma PK of allopurinol” value ([2]; verinurad 2.5–20 mg + allopurinol 300 mg once daily) was “no effect; also recorded: did not affect”, the tolerability [3] was “generally well tolerated” and the tolerability ([3]; listed as Verinurad) was “well tolerated”. For the same molecule, the “fraction of dose absorbed” value [4] was ~ 64%, the “median time to maximum observed plasma concentration (Tmax)” value [4] was 0.5 h and the terminal half-life [4] was 15 h.

In the case of Oc1ncnc2[nH]ncc12 [allopurinol, reference compound], the “least-squares mean Emax (maximum per cent decrease in sUA from baseline)” value ([1]; allopurinol 300 mg once daily alone) is reported as 40%, the “least-squares mean Emax (maximum per cent decrease in sUA from baseline)” value ([1]; allopurinol 300 mg twice daily alone) is reported as 54% and the “least-squares mean Emax (maximum per cent decrease in sUA from baseline)” value ([1]; allopurinol 600 mg once daily alone) is reported as 54%. The “least-squares geometric mean ratio (90% CI), allopurinol Cmax” value [2, 7] was 204 (162 to 257) and the “change of allopurinol Ae0–24 and CLR0–24 by verinurad” value ([2]; verinurad at any dose (2.5–20 mg) + allopurinol 300 mg once daily) was “generally unchanged”.

With O=c1[nH]c(=O)c2c[nH]nc2[nH]1 [oxypurinol] the “least-squares geometric mean ratio (90% CI), oxypurinol Cmax” value [2, 7] was 122 (103 to 146).
